According to ChEMBL document CHEMBL4138092, “Antibacterial activity and mechanism of action of the benzazole acrylonitrile-based compounds: In vitro, spectroscopic, and docking studies” (2017):
Values after ≈ are worked out from the molar mass of the structure shown.

Columns and labels:
Bacillus spizizenii [1] = test: Antibacterial activity against Bacillus subtilis ATCC 6633 after 24 to 48 hrs by agar well diffusion method; format: functional
Summary of the method: (§1)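 Mueller Hinton agar plates spread with bacteria (10⁶ cells/ml). Wells were filled with 50 µl of compound and incubated at 37 °C for 24–48 h. The inhibition zone diameter (mm) was measured with a transparent scale. Amoxicillin 5.0 mg/ml at 50 µl/well served as the positive control.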

Escherichia coli [2] = test: Antibacterial activity against Escherichia coli ATCC 25922 after 24 to 48 hrs by agar well diffusion method; format: functional; summary of the method: as §1
Escherichia coli [3] = test: Antibacterial activity against Escherichia coli ATCC 25922 after 24 hrs by agar well diffusion method; format: functional; conditions: ATCC 25922, 24 h
Pseudomonas aeruginosa [4] = test: Antibacterial activity against Pseudomonas aeruginosa ATCC 27853 after 24 hrs by agar well diffusion method; format: functional; conditions: ATCC 27853, 24 h
Bacillus spizizenii [5] = test: Antibacterial activity against Bacillus subtilis ATCC 6633 after 24 hrs by agar well diffusion method; format: functional; conditions: ATCC 6633, 24 h
Staphylococcus aureus [6] = test: Antibacterial activity against Staphylococcus aureus ATCC 25923 after 24 hrs by agar well diffusion method; format: functional; conditions: ATCC 25923, 24 h
Staphylococcus aureus [7] = test: Antibacterial activity against Staphylococcus aureus ATCC 25923 after 24 to 48 hrs by agar well diffusion method; format: functional; summary of the method: as §1
Pseudomonas aeruginosa [8] = test: Antibacterial activity against Pseudomonas aeruginosa ATCC 27853 after 24 to 48 hrs by agar well diffusion method; format: functional; summary of the method: as §1
Bifidobacterium longum = test: Antibacterial activity against Bifidobacterium infantis after 24 hrs by agar well diffusion method; format: functional, Bifidobacterium longum subsp. infantis

Row | SMILES | MIC (Escherichia coli [3]) [µg/mL] | MIC (Pseudomonas aeruginosa [4]) [µg/mL] | MIC (Bacillus spizizenii [5]) [µg/mL] | MIC (Staphylococcus aureus [6]) [µg/mL] | MIC (Bifidobacterium longum) [µg/mL] | inhibition zone (IZ) (Bacillus spizizenii [1]) [mm] | inhibition zone (IZ) (Escherichia coli [2]) [mm] | inhibition zone (IZ) (Staphylococcus aureus [7]) [mm] | inhibition zone (IZ) (Pseudomonas aeruginosa [8]) [mm]
1 | N#C/C(=C\c1cnc(NCc2ccccc2)nc1)c1nc2ccccc2s1 | 18.3 (≈ 49.5 µM) | 18.3 (≈ 49.5 µM) | 18.3 (≈ 49.5 µM) | 18.3 (≈ 49.5 µM) |  | 39 | 50 | 35 | 35
2 | CN(C)c1ncc(/C=C(\C#N)c2nc3ccccc3s2)cn1 | 50 (≈ 163 µM) | 35.8 (≈ 116 µM) | 50 (≈ 163 µM) | 35.8 (≈ 116 µM) |  | 45 | 52 | 35 | 32

Further compounds by falling MIC (Escherichia coli [3]), results first:

Row | MIC (Escherichia coli [3]) [µg/mL] | MIC (Pseudomonas aeruginosa [4]) [µg/mL] | MIC (Bacillus spizizenii [5]) [µg/mL] | MIC (Staphylococcus aureus [6]) [µg/mL] | MIC (Bifidobacterium longum) [µg/mL] | SMILES | inhibition zone (IZ) (Bacillus spizizenii [1]) [mm] | inhibition zone (IZ) (Escherichia coli [2]) [mm] | inhibition zone (IZ) (Staphylococcus aureus [7]) [mm] | inhibition zone (IZ) (Pseudomonas aeruginosa [8]) [mm]
3 | 18 (≈ 51.1 µM) | 18 (≈ 51.1 µM) | 25 (≈ 70.9 µM) | 18 (≈ 51.1 µM) |  | N#C/C(=C\c1cnc(NCc2ccccc2)nc1)c1nc2ccccc2[nH]1 | 40 | 45 | 35 | 30
4 | 14.3 (≈ 49.3 µM) | 11.1 (≈ 38.2 µM) | 20 (≈ 68.9 µM) | 11.1 (≈ 38.2 µM) |  | CN(C)c1ncc(/C=C(\C#N)c2nc3ccccc3[nH]2)cn1 | 39 | 50 | 30 | 30
5 | 1.5 (≈ 4.1 µM) | 1 (≈ 2.74 µM) | 1.5 (≈ 4.1 µM) | 1.5 (≈ 4.1 µM) | 1.5 (≈ 4.1 µM) | CC1(C)S[C@@H]2[C@H](NC(=O)[C@H](N)c3ccc(O)cc3)C(=O)N2[C@H]1C(=O)O [AMOXICILLIN] | 14 | 21 | 25 | 24
